# Screening results as filed in PubChem.
# TCR CD3 inh – human TCR-CD3 binding inhibition. TAMRA-labeled TCR probe fluorescence, biochemical. hit rate 0.37% among 360,000. inhibition, % at 9.4 µM; in the data active = inhibition above about 19%;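 also: recombinant mutant TCR 2C K166C tagged with TAMRA read by polarization; 0% = receptor in buffer alone and 100% = receptor with positive control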
# mABHD4 FP – inhibits mouse alpha/beta hydrolase domain 4. Q8VD66. purified mABHD4, FP-Rh probe fluorescence polarization. inhibition, % at 8.92 µM. hit rate 0.54% among 370,000;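 active = inhibition exceeding the mean over every tested compound plus 3 SD, cut at about 30% in these data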;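 also: 0% = plate median of compound wells and 100% = S159A mutant with DMSO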
#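 system = mouse ABHD4 enzyme, wild type | medium = HEPES pH 7.0, NaCl, Pluronic buffer | also added = FP-Rh probe | incubation = Enzyme–compound pre-incubation 45 min, then probe 60 min, both 25 °C | technique = fluorescence polarization, excitation 525 nm, emission 598 nm, BODIPY TMR filters | controls = S159A mutant high control, sample median low control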
# HTRA1 inh – blocks human HTRA1 serine peptidase. recombinant HTRA1, FP-rhodamine activity-based probe, fluorescence polarization. inhibition, % at 5.96 µM. hit rate 0.5% among 340,000. AID 504803; in the data active = inhibition above about 36%;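 also: 0% = enzyme with DMSO and 100% = wells lacking enzyme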
# Target sequence (Q92743 whole entry, looked up): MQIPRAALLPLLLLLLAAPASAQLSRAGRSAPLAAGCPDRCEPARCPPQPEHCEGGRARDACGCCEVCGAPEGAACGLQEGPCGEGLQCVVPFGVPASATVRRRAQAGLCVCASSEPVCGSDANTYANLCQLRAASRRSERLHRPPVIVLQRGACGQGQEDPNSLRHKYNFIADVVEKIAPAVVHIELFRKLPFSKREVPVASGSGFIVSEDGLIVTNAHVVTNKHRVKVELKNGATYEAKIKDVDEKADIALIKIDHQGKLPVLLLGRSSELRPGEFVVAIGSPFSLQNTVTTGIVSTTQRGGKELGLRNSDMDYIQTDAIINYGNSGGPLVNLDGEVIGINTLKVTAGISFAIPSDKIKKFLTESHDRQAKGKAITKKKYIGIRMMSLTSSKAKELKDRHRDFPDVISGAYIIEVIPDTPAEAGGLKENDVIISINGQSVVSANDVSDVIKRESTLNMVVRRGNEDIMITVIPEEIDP
# DAGLB inhibitor – diacylglycerol lipase beta (human) inhibition. Q8NCG7. HEK293T DAGLB membrane lysate, EnzChek fluorogenic substrate. inhibition, % at 5.17 µM. hit rate 0.059% among 340,000; in the data active = inhibition above about 34%;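 also: 0% = enzyme with vehicle and 100% = wells lacking enzyme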
# SIAE primary – blocks human sialic acid acetylesterase; Q9HAT2; SIAE FP-Rh probe binding, fluorescence polarization; inhibition, % at 9.66 µM; hit rate 0.69% among 370,000;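 active = inhibition above a cutoff: mean of compounds within the control limits plus 3 SD of those, cut at about 17% in these data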;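 also: 0% = plate median of compound wells and 100% = probe without SIAE protein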
# SIAE inh conf – confirmation of human SIAE inhibitors; AID 1117263; shares compounds with SIAE primary; SIAE FP-Rh activity-based probe, fluorescence polarization; hit rate 13% among 2,300; inhibition, % at 9.66 µM;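 active = mean inhibition of the replicates above the hit cutoff set in the primary screen, cut at about 17% in these data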;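 also: 0% = SIAE with DMSO and probe and 100% = probe without SIAE; inhibitors lower polarization as more probe stays unbound to SIAE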
# Numbers without * were called inactive; / = no result given. The list is not random: actives were taken first. Their share in the collection is about 1.5%.
SMILES,TCR CD3 inh,mABHD4 FP,HTRA1 inh,DAGLB inhibitor,SIAE primary,SIAE inh conf
Cc1nn(Cc2ccc(Cl)cc2Cl)c(C)c1NC(=O)c1nn(C)cc1Cl,2,1,-9,0,1,/
C=CC[C@@H]1NN2C(=O)[C@@H](C)[C@@H]3c4ccccc4C=NN3[C@@H]2c2ccccc21,/,-1,/,/,-1,/
O=C(CCN1C(=O)c2ccccc2C1=O)Nc1cccc(O)c1,5,-1,10,2,20*,-1
O=C(CSc1nnc(-c2cnccn2)n1-c1ccccc1)Nc1ccc2cn[nH]c2c1,/,5,/,/,-6,/
O=C(CN1CCN(S(=O)(=O)c2ccc3c(c2)OCCO3)CC1)Nc1cccc(F)c1,4,2,-2,-8,19*,0
CCOc1ccc(-n2c(SCC(=O)Nc3cccc4ccccc34)nnc2-c2cccs2)cc1,/,-3,/,/,-1,/
COc1cc(OC)cc(C(=O)Nc2nc(CC(=O)NCc3ccccc3OC)cs2)c1,5,-5,-54,0,-4,/
COc1ccccc1CNC(=O)C1CCCN(S(C)(=O)=O)C1 (configuration not stated),5,4,-3,0,23*,-1
CN(C)CCOC(=O)/C(=C/c1cn(C)c2ccccc12)NC(=O)c1ccccc1,2,-1,7,-4,18*,3
O=C(C=Cc1cccc(O)c1)c1ccccc1O,5,-17,-8,0,-6,/
COC(=O)c1cn(-c2ccc(F)cc2)c(=O)c2ccccc12,0,3,-2,-2,18*,6
O=C(Nc1cccc(S(=O)(=O)N2CCOCC2)c1)c1cn(-c2ccccc2)nc1-c1ccc(F)cc1,0,1,3,-4,23*,-22
O=C(Nc1cccc(Cc2ccccc2)c1)Nc1cccc2[nH]c([C@@H]3O[C@H](CO)[C@@H](O)[C@H](O)[C@H]3O)nc12,-2,11,/,/,13,/
C=CCSC1=N/C(=C\c2ccc3c(c2)OCO3)C(=O)S1,2,9,-7,-5,0,/
CCC(C)[C@H](NC(=O)Nc1ccccc1F)C(=O)OC (some centres not stated),6,3,-2,2,22*,0
S=c1[nH]nc(Cn2c(-c3ccccn3)nc3ccccc32)n1-c1ccc2c(c1)OCCO2,4,2,4,10,19*,3
COC(=O)[C@H](C(C)C)N(CCCc1cn(Cc2ccc(C)cc2)nn1)S(=O)(=O)c1ccc(F)cc1Br,/,-2,/,/,-1,/
O=C(NCCc1ccccc1)c1ccc(S(=O)(=O)N2CCCCC2)cc1,6,5,5,0,2,/
COc1ccc(NC(=S)Nc2cccc([N+](=O)[O-])c2)cc1,6,0,0,1,3,/
COc1ccc(OC)c(/C=N\Nc2nccs2)c1,2,7,4,1,18*,2
C=CCNC(=O)C(=O)NCC1CCCN1S(=O)(=O)c1cccs1 (configuration not stated),5,3,-3,1,20*,5
CC1(C)CC(=O)C2=C(C1)N1C(=C(C#N)C2c2ccc(Cl)cc2)N=C(N)c2ccccc21 (configuration not stated),-9,23,-42,4,20*,1
O=C(N/N=C/c1cc(Br)cc(Br)c1O)c1ccncc1,1,12,/,/,9,/
CC(Sc1nnc(NC2CCCCC2)s1)C(=O)Nc1ccc2c(c1)C(=O)c1ccccc1C2=O (configuration not stated),-4,11,10,4,24*,-25
CCOC(=O)N1CCC(NC(=O)C2CCN(C(=O)N3CC(C)Oc4ccccc43)CC2)CC1 (configuration not stated),-6,0,0,-1,20*,-5
SMILES,TCR CD3 inh,mABHD4 FP,HTRA1 inh,DAGLB inhibitor,SIAE primary,SIAE inh conf
COC(=O)[C@]12C[C@H](CC(=O)NCc3cccc(C(F)(F)F)c3)C(=O)N(Cc3ccccc3)C1=C[C@H](C(C)(C)C)O[C@@H]2C,1,-3,/,/,27*,-2
COc1ccc(NC(=O)Nc2ccc3c(c2)N(C)C(=O)CS3)cc1Cl,-2,10,1,2,27*,-3
CC(OC(=O)c1ccc(Cl)nc1)C(=O)N1CCc2ccccc21 (configuration not stated),-5,-2,0,1,19*,2
O=C1C2C3C=CC(C3)C2C(=O)N1c1ccc(-c2nc(-c3ccccc3)nc3ccccc23)cc1 (configuration not stated),0,3,/,/,5,/
COc1ccc(Br)cc1CNC(=O)Nc1cccs1,2,-1,-9,-3,19*,3
Fc1cc(F)c2nc(Nc3nc4cc5c(cc4s3)OCO5)sc2c1,7,2,2,4,25*,85*
